Experimental findings from PubChem BioAssay AID2178 (The Scripps Research Institute Molecular Screening Center, 2009) are described below.

As a reminder, the inhibition is the change of the read-out against control, counted positive when it falls.

Molecules are shown by their SMILES. Screen size: about 2,400 compounds; fewer than 10 were called active. The list is a sample of the results. A number with no mark means an inactive call.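 How the source made its calls: active means average inhibition across replicates above the hit cutoff set in the earlier primary screen; inactive means the rest.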

Procathepsin L (Homo sapiens), sequence (P07711 whole entry, looked up): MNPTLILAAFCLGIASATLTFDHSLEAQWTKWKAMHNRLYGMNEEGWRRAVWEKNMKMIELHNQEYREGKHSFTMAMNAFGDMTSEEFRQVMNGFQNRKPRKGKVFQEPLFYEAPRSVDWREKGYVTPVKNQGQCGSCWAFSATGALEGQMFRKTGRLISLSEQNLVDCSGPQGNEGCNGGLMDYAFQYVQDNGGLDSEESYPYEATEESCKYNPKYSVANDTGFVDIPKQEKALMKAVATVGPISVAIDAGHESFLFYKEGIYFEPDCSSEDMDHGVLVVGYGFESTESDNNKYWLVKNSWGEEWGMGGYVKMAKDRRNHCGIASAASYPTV

The assay has as its target Procathepsin L (Homo sapiens) (UniProt P07711). Description: CTSL1 protease inhibition confirmation – biochemical, QFRET, triplicate, counter-screen for PFM18AAP inhibitor project (AID 2178).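 Further: 0% = median of test compound wells and 100% = Z-Phe-Ala-diazomethylketone 1 µM.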 The note with it: purified cathepsin L1, Z-Leu-Arg-MCA fluorescence; at 5.96 µM; stronger effect = higher value. The method in brief:
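System: Purified cathepsin L1 | Amount: Enzyme 1.5 µg/mL before substrate addition | Also added: Z-Leu-Arg-MCA fluorogenic substrate | Incubation: Enzyme-compound preincubation 30 min, substrate reaction 90 min, 25 °C | Technique: MCA fluorescence measured at substrate addition and at 90 min | Measure: Percent inhibition from fluorescence change | Replicates: Triplicate wells per compound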
For orientation: A counterscreen serves to expose hits that act by an unwanted route or on another target.
Regarding `CCN(CC)c1ccc(NC(=O)CCc2nnc3ccc(N4CCCCC4)nn23)c(C)c1`, the inhibition is 1.25%. Turning to `c1ccc2sc(NN=C3CCCC3)nc2c1`, the inhibition is 0.11%. On to `Cc1ccc(S(=O)(=O)N/N=C\c2cc3c(cc2[N+](=O)[O-])OCO3)cc1`, for which the inhibition is -3.66%.

With `Cc1csc(NC(=O)NC2(C(F)(F)F)Oc3ccccc3O2)n1`, the inhibition is -4.56%. Take `Cn1c(SCC(=O)N/N=C/c2ccc(O)c(O)c2)nc2ccccc21`: the inhibition is -2.42%. As for `O=C(O)CCn1c(O)c(C=C2N=c3ccccc3=N2)sc1=S`, the figure is 2.67%; as for `NC(=O)c1c(NC(=O)CSc2nnc(-c3ccco3)n2N)sc2c1CCCC2`, -6.97%; as for `O=C(Nn1cnnc1)c1cc(Cl)ccc1Cl`, -2.58%. As to `CC(C)C1N=C2c3ccccc3N=C(SCC(=O)c3ccc(O)c(O)c3)N2C1=O` (stereo unspecified), the inhibition is 6.47%. On to `COc1ccc(OCc2nnc3n2N=C(c2ccccc2)C(CC(=O)O)S3)cc1` (stereo unspecified), for which the inhibition is 0.71%. As for `Cc1ccc(C)c(NC(=O)NNC(=O)c2ccc3ccccc3c2O)c1`, the figure is -3.43%.

Consider `CNC(=S)NNC(=O)c1ccc(N(C)C)cc1`, for which the inhibition is 3.16%. As for `CCN(CC)c1ccc(/C=N/Nc2nc(C)cc(C)n2)c(O)c1`, the figure is 4.21%.

As to `COc1ccc(OCc2n[nH]c(=S)n2N)cc1`, the inhibition was -6.49%.

`Cc1cc(C)nc(Nc2ncn[nH]2)n1`: the inhibition was -0.26%. `O=C(Oc1ccc(Br)cc1C(=S)N1CCOCC1)c1cccc([N+](=O)[O-])c1`: the inhibition is -0.38%. Turning to `Cc1ccc(-c2ccc(/C=C(\C#N)C(N)=S)o2)c([N+](=O)[O-])c1`, the inhibition was -0.99%. Turning to `O=C(CN1CCN(c2ccc(O)cc2)CC1)Nc1ccc(-c2ccccc2)cc1`, the inhibition is -1.37%. As for `Oc1ccc(/C=N/Nc2ccc(C(F)(F)F)cn2)cc1O`, the figure is -2.87%; as for `CCCc1nc2ccccc2c(=O)n1/N=C/c1ccc(O)c(O)c1`, -0.21%. Consider `Cc1cc(C)nc(NNC2=CC(=O)CC(C)(C)C2)n1`, for which the inhibition is -3.35%. With `CCN(CC)c1ccc2oc(=O)c(C)nc2c1`, the inhibition is -1.42%.

Consider `COc1c(O)ccc2c1CN1CCc3cc4c(cc3C1C2)OCO4` (stereo unspecified), for which the inhibition was -3.11%. `CC(C)(C)c1nnc(N/N=C/c2ccc(O)cc2)n(N)c1=O`: the inhibition was -5.72%.

For `Oc1ccc(/C=N/NC2=NCCCCC2)c(O)c1`, the inhibition was 1.65%. On to `CC(C)(C)C(=O)OCc1nc(-c2ccc(O)c(O)c2)cs1`, for which the inhibition is -4.53%. With `NC(=S)N/N=C/c1coc2cc(Cl)ccc2c1=O`, the inhibition is 1.96%. Consider `CCn1ccnc1CNC(=O)CC1C(=O)NCCN1Cc1ccc(F)cc1Cl` (stereo unspecified), for which the inhibition was -3.42%. Take `COc1cc(/C=N/NC(=S)Nc2cccnc2)cc(OC)c1O`: the inhibition was -3.45%. Consider `Cn1c(=O)[nH]c(=O)c2c1[nH]c(=S)n2Cc1ccccc1`, for which the inhibition was -1.96%. As to `CC1CCN(C(=O)c2ccc3c(c2)NC(=O)CN3)CC1`, the inhibition was -3.71%. As for `O=C(O)c1cccc(NC(=S)N/N=C/c2c[nH]c3ccccc23)c1`, the figure is -2.87%.

Take `O=C(Nc1cccc([N+](=O)[O-])c1)Nn1cnnc1`: the inhibition is -5.02%. As for `COc1cc(/C=N\Nc2ccc([N+](=O)[O-])cn2)ccc1OCC(=O)O`, the figure is 6.51%; as for `CC(C)c1ccc(NC(=S)NNc2ccc(Cl)c(C(=O)O)c2)cc1`, -5.45%. Then `Cc1nc2ccc(S(=O)(=O)NCC(=O)O)cc2s1`, with -0.46%; and `O=C(CSc1ncn[nH]1)Nc1ccnc2ccccc12`, with -0.72%. As for `CCOc1cccc(/C=N/NC(=S)NCCN2CCOCC2)c1O`, the figure is 3.05%; as for `CCOc1ccc(C2C3=C(CCCC3=O)N(CC(=O)O)C3=C2C(=O)CCC3)cc1`, 0.31%; as for `COc1cc(/C=C2/C(=O)NN(c3cccc(Cl)c3)C2=O)cc(Br)c1O`, -3.26%. In the case of `O=C(CO/N=C/c1ccccc1O)NNC(=O)c1ccccc1Cl`, the inhibition is -40.2%. Take `COc1ccc2c(c1)C(C)=CC(C)(C)N2C(=O)Nc1ccccc1`: the inhibition was 0.44%. For the compound `Oc1ccc(N2CCN(C(=S)NCc3ccccc3)CC2)cc1`, the inhibition was 0.35%. As for `Cc1ccc2nc(-c3cccc(Br)c3)cc(C(=O)Nn3cnnc3)c2c1`, the figure is -9.17%. For the compound `CN(C)c1ccc(C(CC(=O)O)C(=O)O)cc1` (stereo unspecified), the inhibition was -7.14%.

For `CC(OC(=O)c1ccc2noc(-c3ccccc3)c2c1)C(N)=O` (stereo unspecified), the inhibition was 2.03%. With `NC(=O)C1CCN(C(=O)/C(=C/c2ccco2)NC(=O)c2ccccc2)CC1`, the inhibition was -6.56%. `Cc1cccc(NC(=O)c2sc3nc(N4CCOCC4)c4c(c3c2N)CCCC4)c1`: the inhibition was -1.63%. As to `CSc1n[nH]c(=S)n1N`, the inhibition is -0.69%. Then `CC(C)(C)NC(=O)C(c1ccncc1)N(C(=O)CNC(=O)c1ccco1)c1ccc2c(c1)OCO2` (stereo unspecified), with -6.31%; and `Cc1nc2nc[nH]n2c(=O)c1C/C=C/c1ccccc1`, with -4.98%. Then `COc1ccc(N/C=C(\C2OC(=O)c3ccccc32)[N+](=O)[O-])cc1` (stereo unspecified), with -5.34%. As for `c1ccc2c(c1)OCC(c1nn3cnnc3s1)O2` (stereo unspecified), the figure is 2.86%; as for `COc1cc(/C=N/Nc2nn3cnnc3c3ccccc23)cc(OC)c1OC`, 3.85%; as for `ClC1(Cl)CC1CSc1ncn[nH]1` (stereo unspecified), -4.69%. As to `S=c1[nH]nc2c3c4c(sc3ncn12)CCCC4`, the inhibition was -1.23%.
